Experimental findings from ChEMBL document CHEMBL3351845, “Synthesis and in vitro stability of amino acid prodrugs of 6-β-naltrexol for microneedle-enhanced transdermal delivery” (Bioorg Med Chem Lett, 2014) are described below.

Data set [1] can be described thus: Stability in pH 5.0 0.3 M acetate buffer assessed as time duration in which 90% produg stability at 1 mg by HPLC method. The class given is physicochemical. As to conditions: in vitro. Put shortly: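 Roughly 1 mg prodrug was added to 10 mL of 0.3 M acetate buffer, pH 5.0, thermostated at 32 °C, then vortexed 1 min and filtered through 0.45 μm nylon. Degradation was followed over time by C-8 reversed-phase HPLC with UV at 215 or 278 nm, mobile phase 70:30 ACN:aqueous TFA/octane sulfonate, pH 3.0. t90 is the time to 10% loss; runs in duplicate.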

In data set [2] the test system is Plasma. As to the kind of experiment: Half life in 50% human plasma in presence of 50% PBS buffer assessed prodrug hydrolysis by HPLC method. The class given is ADME, cell-free. Put shortly:
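Each prodrug was made up as a DMSO stock, and 40.0 μL was added to 760.0 μL of 50% human plasma in 50% PBS (pH 7.4), pre-warmed to 37 °C. Aliquots taken at set times got salicylamide internal standard, were vortexed, centrifuged, dried under N2, and taken up in methanol/0.04% HFBA. Analysis used gradient HPLC on a phenyl column against an eight-point calibration. Kapp came from log(AUC prodrug/AUC IS) versus time; n=3, mean ± SD.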

A short description of data set [3]: Solubility in pH 7.4 25 mM HEPES buffered Hank's balanced salt solution by HPLC method. The class given is physicochemical. As to conditions: buffer.
The nature of data set [4]: Half life in pH 7.4 25 mM HEPES buffered Hank's balanced salt solution at assessed as prodrug hydrolysis 1 mg by HPLC method. It counts as physicochemical. As to conditions: buffer. Put shortly: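 About 1 mg prodrug went into 10 mL of 25 mM HEPES-buffered Hanks' balanced salt solution, pH 7.4, held at 37 °C. The mixture was vortexed 1 min and filtered through 0.45 μm nylon. Samples were run by reversed-phase C-8 HPLC with UV at 215 or 278 nm, mobile phase 70:30 ACN:aqueous 0.1% TFA/0.065% octane sulfonate, pH 3.0. Half-life was read from pseudo-first-order hydrolysis; duplicate runs.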

The structures appear in SMILES notation.

Turning to `O=C(O[C@@H]1CC[C@@]2(O)[C@H]3Cc4ccc(O)c5c4[C@@]2(CCN3CC2CC2)[C@H]1O5)[C@@H]1CCCN1`, the Time in data set [1] amounted to 0.217 days.
With `CCC(C)[C@H](N)C(=O)O[C@@H]1CC[C@@]2(O)[C@H]3Cc4ccc(O)c5c4[C@@]2(CCN3CC2CC2)[C@H]1O5` (some centres not stated), in data set [1], the Time came out at 14 days. Further, the t1/2 in data set [2] came out at 31.2 h; in data set [4], 22 h. Further, the solubility result in data set [3] is “Insoluble”.
In the case of `CC(C)[C@H](N)C(=O)O[C@@H]1CC[C@@]2(O)[C@H]3Cc4ccc(O)c5c4[C@@]2(CCN3CC2CC2)[C@H]1O5`, the Time in data set [1] came out at 5.2 days. Also, the t1/2 was 18.2 h in data set [2] and 11.5 h in data set [4].
With `NCCC(=O)O[C@@H]1CC[C@@]2(O)[C@H]3Cc4ccc(O)c5c4[C@@]2(CCN3CC2CC2)[C@H]1O5`, in data set [1], the Time was 5.6 days. Moreover, the t1/2 in data set [4] was 12 h.
On to `CC(C)C[C@H](N)C(=O)O[C@@H]1CC[C@@]2(O)[C@H]3Cc4ccc(O)c5c4[C@@]2(CCN3CC2CC2)[C@H]1O5`, for which, in data set [1], the Time was found to be 0.9 days.
As to `C[C@H](N)C(=O)O[C@@H]1CC[C@@]2(O)[C@H]3Cc4ccc(O)c5c4[C@@]2(CCN3CC2CC2)[C@H]1O5`, the Time in data set [1] was 0.412 days.
